Assay results of several laboratories.
Compare with care: the assays were run in different laboratories.
Target: Mitogen-activated protein kinase 7 (MAPK7, Homo sapiens, UniProt Q13164)

Compound | assay | setting | quantity | result
FC(F)(F)Oc1cccc(-c2cnc3ccc(-c4ccncc4)nn23)c1 | enzyme activity, inhibitor, radiometric | 1 µM | activity vs control | 51%
O=C(Nc1cnn(-c2csc(C(=O)NC3COC3)c2)c1)Nc1c(F)cccc1Cl | enzyme activity, inhibitor | 5 µM | remaining activity | 75.9%
Cn1cc(Cl)c2c(Oc3c(F)cc(Nc4cc(Cl)nc(N)n4)cc3F)ccnc21 | cell-free assay, competition with immobilised ligand | 0.1 µM | remaining binding | 100%
CC(C)(C)c1nc2c(s1)c1nc(N)ncc1c1ccc(NS(=O)(=O)c3c(F)cccc3F)c(F)c12 | enzyme activity, inhibitor, radiometric | 1 µM | remaining activity | 80%
COc1cc(Nc2cnc(C#N)c(O[C@H](C)CN(C)C)n2)ncc1-c1cnn(C)c1 | enzyme activity, inhibitor, radiometric | 10 µM | remaining activity | 85%
O=C(Nc1cnn(-c2csc(C(=O)NC3COC3)c2)c1)Nc1ccccc1Cl | enzyme activity, inhibitor | 5 µM | remaining activity | 119%
O=C(Nc1ccc(Oc2ccc(F)cc2)cc1)N1CCc2ncccc2[C@H]1c1ccc(F)cc1 | cell-free assay, competition with immobilised ligand | 1 µM | remaining binding | 96%
COc1cccc2c(NCc3ccccc3)nc(-n3c(N)nc4ccccc43)nc12 | target engagement in cells, inhibitor, chemoproteomics | 20 mM | inhibition | -14.3%
COc1ccc2c(c1)O[C@@H](c1ccc(OC)c(OC)c1)C[C@H]2NC(=O)C1(c2ccc3c(c2)OC(F)(F)O3)CC1 | cell-free assay, competition with immobilised ligand | 1 µM | remaining binding | 100%
CCCCNc1ncc2c(-c3ccc(F)cc3)nn(C[C@H]3CC[C@H](N)CC3)c2n1 | target engagement in cells, inhibitor, chemoproteomics | 20 mM | inhibition | 11%
CC(C)(O)[C@H]1CC[C@H](Nc2ccc3ncc(-c4cccc(C(F)(F)F)c4)n3n2)CC1 | enzyme activity, inhibitor | 1 µM | remaining activity | 98.9%
Cc1ccc(C(=O)Nc2ccc(CN3CCN(C)CC3)c(C(F)(F)F)c2)cc1C#Cc1cnc2cccnn12 | enzyme activity, inhibitor | 23.5 nM | remaining activity | 98%
COc1cc(/C=C/C(=O)CC(=O)/C=C/c2ccc(O)c(OC)c2)ccc1O | enzyme activity, inhibitor | 1 µM | activity vs control | 62%
